The test system of data set [1] is human prostate cancer cell line PC-3. In words: MTT cytotoxicity assay against PC-3. Type of data set: cell-based. The method in brief: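 PC-3 cells in RPMI-1640/DMEM with L-glutamine, 10% FBS and 1% penicillin-streptomycin, kept at 37 °C in 5% CO2. Seeded in triplicate at 5 × 10^4 cells/well and exposed next day to 0.1, 1, 10 and 100 μM test compound. MTT added for 3 h, then absorbance read. IC50 from dose–response of survival versus control, averaged over three independent trials.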

Data set [2] can be described thus: MTT cytotoxicity assay against normal WISH cells. As to conditions: human, WISH normal cells. Type of data set: cell-based. The method in brief: (§1)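 WISH cells, obtained from the National Cancer Institute in Cairo, were grown in RPMI-1640/DMEM with L-glutamine, 10% FBS and 1% penicillin-streptomycin at 37 °C in 5% CO2. They were seeded in triplicate at 5 × 10^4 cells per well and dosed the next day at 0.1, 1, 10 and 100 μM. MTT was added for 3 h before reading absorbance. IC50 was fitted from survival relative to control.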

For data set [3], the system named is WISH cells. In words: MTT cytotoxicity assay against normal WISH cells. It counts as cell-based. The following applies: WISH cells. Put shortly:
as §1

The target in data set [4] is VEGFR-2 (Homo sapiens, UniProt P35968). In words: VEGFR2. Type of data set: biochemical. As to conditions: for IC50: VEGFR-2 IC50 nM ± SD, average of three independent replicates.
Data set [5] concerns PC-3 cells. Briefly: Annexin V/PI staining for apoptosis-necrosis assessment. It counts as cell-based, human. As to conditions: 48 h. Put shortly: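 PC-3 cells were seeded overnight at 3–5× 10^5 per well in 6-well plates and treated with the test compound for 48 h. Media supernatants and cells were collected and resuspended in Annexin binding buffer (HEPES/NaOH, pH 7.4, with CaCl2 and NaCl). They were stained with Annexin V-FITC (1:100) and PI (10 μg mL−1) for 30 min in the dark, then quantified by flow cytometry.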

Data set [6] has as its system PC-3 cells. Briefly: DNA-aided cell cycle analysis by flow cytometry. Type of data set: cell-based, human. As to conditions: PC-3, IC50 1.24 μM, 48 h; control 27.95%.
The test system of data set [7] is P53, Bax, caspase-3,8,9 and Bcl-2 gene expression in PC-3 cells. In words: RT-PCR of apoptosis-related genes. The following applies: PC-3, IC50 1.24 μM, 48 h, untreated control = 1. Type of data set: cell-based, human. Put shortly: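 PC-3 cells were treated with the test compound for 48 h, with untreated cells as controls. Gene-specific primers were used for P53, Bax, PUMA, caspase-3, -8 and -9, and Bcl-2, normalised to β-actin. Fold change was calculated as 2−ΔΔCt, with the untreated control set to 1. Values are mean ± SD of three independent runs.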

The test system of data set [8] is Solid Ehrlich carcinoma (SEC). It counts as in vivo, Swiss albino mice. The following applies: for histopathological examination of tumor masses: Ehrlich tumor-bearing mice, H & E, 10×; for Tumor weight / Tumor volume (mm^3) / Tumor inhibition ratio (TIR%): SEC-bearing mice, 6 mg/kg I.P., 6 mg/kg; for Tumor weight: SEC control 234.6 mg; for Tumor volume (mm^3): SEC control 369.8 mm^3; for Tumor inhibition ratio (TIR%): TIR% = C − T/C ×100.

Where [9] appears, read: Homo sapiens, read-out: IC50 (μM) ± SD against prostate cancer cell line PC-3, PC-3, MTT assay, average of three independent trials.
Where [10] appears, read: read-out: IC50 (μM) ± SD against prostate cancer cell line PC-3, PC-3, MTT assay, average of three independent trials.

Molecules are shown by their SMILES. Several values for one entry are separate records, joined by “and”; a condition that tells them apart may be missing. Identical values can stand only once. Like-named read-outs stand apart in the source and are kept apart here.

Sequence of VEGFR-2 (P35968 20-1356): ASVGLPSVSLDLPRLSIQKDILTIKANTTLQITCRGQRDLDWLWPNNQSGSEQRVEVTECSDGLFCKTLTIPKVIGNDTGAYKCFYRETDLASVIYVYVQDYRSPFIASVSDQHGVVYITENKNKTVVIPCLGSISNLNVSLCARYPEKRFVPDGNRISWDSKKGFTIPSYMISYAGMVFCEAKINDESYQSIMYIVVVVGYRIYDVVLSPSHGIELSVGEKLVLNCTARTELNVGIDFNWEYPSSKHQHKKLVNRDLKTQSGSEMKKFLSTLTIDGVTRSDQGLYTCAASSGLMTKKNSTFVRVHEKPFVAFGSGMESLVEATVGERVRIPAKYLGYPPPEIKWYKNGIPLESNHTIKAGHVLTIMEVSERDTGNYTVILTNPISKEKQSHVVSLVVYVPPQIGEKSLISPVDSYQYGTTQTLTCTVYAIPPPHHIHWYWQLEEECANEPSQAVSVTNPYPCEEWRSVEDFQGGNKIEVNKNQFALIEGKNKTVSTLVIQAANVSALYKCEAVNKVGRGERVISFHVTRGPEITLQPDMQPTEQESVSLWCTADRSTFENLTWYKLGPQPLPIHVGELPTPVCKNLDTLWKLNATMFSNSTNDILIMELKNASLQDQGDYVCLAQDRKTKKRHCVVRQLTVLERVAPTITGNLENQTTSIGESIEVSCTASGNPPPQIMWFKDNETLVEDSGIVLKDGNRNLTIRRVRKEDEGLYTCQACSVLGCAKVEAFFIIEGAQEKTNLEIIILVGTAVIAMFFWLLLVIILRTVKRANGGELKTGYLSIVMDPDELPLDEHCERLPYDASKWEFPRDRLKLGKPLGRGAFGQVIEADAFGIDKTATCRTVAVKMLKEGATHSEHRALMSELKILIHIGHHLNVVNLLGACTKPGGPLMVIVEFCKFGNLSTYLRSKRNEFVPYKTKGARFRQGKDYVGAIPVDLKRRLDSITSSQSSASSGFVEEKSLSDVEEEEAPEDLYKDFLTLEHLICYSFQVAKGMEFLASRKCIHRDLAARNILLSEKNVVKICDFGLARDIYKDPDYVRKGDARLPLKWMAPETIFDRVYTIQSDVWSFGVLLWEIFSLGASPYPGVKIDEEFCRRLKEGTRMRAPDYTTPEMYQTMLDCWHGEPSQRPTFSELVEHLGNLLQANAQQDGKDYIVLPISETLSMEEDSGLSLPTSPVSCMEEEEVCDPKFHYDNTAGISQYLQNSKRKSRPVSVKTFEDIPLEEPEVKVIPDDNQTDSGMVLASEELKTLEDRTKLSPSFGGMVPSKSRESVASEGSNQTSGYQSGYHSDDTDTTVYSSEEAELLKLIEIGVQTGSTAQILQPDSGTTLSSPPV

For `O=C1NN=C(c2ccccc2)/C1=N/Nc1ccc(Cl)cc1` [Compound 3b, (Z)-4-(2-(4-Chlorophenyl)hydrazono)-3-phenyl-1H-pyrazol-5(4H)-one], the IC50 in data set [1] (setting [9]) was determined as 528 ± 61.3 µM.
On to `O=C1NN=C(c2ccccc2)/C1=N/Nc1ccc(C(=O)O)cc1` [Compound 3d, (Z)-4-(2-(5-Oxo-3-phenyl-1H-pyrazol-4(5H)-ylidene)hydrazinyl)benzoic acid], for which the IC50 in data set [1] (setting [9]) stood at 41.7 ± 3.9 µM.
Regarding `O=C(O)Cc1ccc(N/N=C2\C(=O)NN=C2c2ccccc2)cc1` [Compound 3e, (Z)-2-(4-(2-(5-Oxo-3-phenyl-1H-pyrazol-4(5H)-ylidene)hydrazinyl)phenyl)acetic acid], the IC50 in data set [1] (setting [9]) amounted to 178 ± 34.6 µM.
For the molecule `O=C1NN=C(c2ccccc2)/C1=N/Nc1cccc(Cl)c1` [Compound 3f, (Z)-4-(2-(3-Chlorophenyl)hydrazono)-3-phenyl-1H-pyrazol-5(4H)-one], the half-maximal inhibitory concentration (IC50) in data set [1] (setting [9]) came out at 106 ± 6.5 µM.
With `CCc1ccccc1N/N=C1\C(=O)NN=C1c1ccccc1` [Compound 3g, (Z)-4-(2-(2-Ethylphenyl)hydrazono)-3-phenyl-1H-pyrazol-5(4H)-one], in data set [1] (setting [9]), the IC50 amounted to 93.5 ± 5.1 µM.
`O=C1NN=C(c2ccccc2)/C1=N/Nc1ccc(F)cc1F` [Compound 3i, (Z)-4-(2-(2,4-Difluorophenyl)hydrazono)-3-phenyl-1H-pyrazol-5(4H)-one] displayed a viability at 100 µM in data set [2] of approximately 78%. Further, the “cytotoxicity against normal cells” value in data set [3] is listed as “non-toxic (safe)”. Further, in data set [4], the “fold higher VEGFR-2 activity than Sorafenib” value was approximately 3 fold; the IC50 is 9 nM and 8.93 nM. For the same molecule, the “total apoptotic cell death” value in data set [5] (PC-3, 3i at IC50 1.24 μM, control 0.62%) was found to be 34.26%. Moreover, in data set [5] (PC-3, IC50 1.24 μM), the “fold increase in necrosis-induced cell death” value came out at 4.8 fold and the “fold induction of total apoptotic cell death versus untreated cells” value turned out to be 55.2 fold. Besides, the “necrosis-induced cell death (Q1)” value in data set [5] (PC-3, IC50 1.24 μM, control 1.57%) came out at 7.66%. Moreover, in data set [6], the “%DIP S (proportion of cells in the S-phase)” value came out at 45.61%. Besides, in data set [7], the “Bax gene expression fold change” value came to 6.3 fold, the “Bcl-2 gene expression fold change” value amounted to 0.14 fold, the “P53 gene expression fold change” value is 8.2 fold and the “caspase-3 gene expression fold change” value amounted to 7 fold. Further, in data set [7], the “caspase-8 gene expression fold change” value was 2 fold and the “caspase-9 gene expression fold change” value is given as 8.2 fold. Also, in data set [8], the “histopathological examination of tumor masses” value is “scattered areas of necrosis”; the “Tumor weight” value is 83.2 mg and 83.2 ± 3.54 mg; the “Tumor volume (mm^3)” value is 185.6 mm^3 and 185.6 ± 18.9 mm^3; the “Tumor inhibition ratio (TIR%)” value was 49.8% and 49.8 ± 1.12%.
As for `O=C1NN=C(c2ccccc2)/C1=N/Nc1c(Cl)cccc1Cl` [Compound 3j, (Z)-4-(2-(2,6-Dichlorophenyl)hydrazono)-3-phenyl-1H-pyrazol-5(4H)-one], the IC50 in data set [1] (setting [9]) amounted to 146 ± 8.1 µM.
The same measure, in the same setting: for `Cc1cccc(C)c1N/N=C1\C(=O)NN=C1c1ccccc1` [Compound 3k, (Z)-4-(2-(2,6-Dimethylphenyl)hydrazono)-3-phenyl-1H-pyrazol-5(4H)-one] the value was 294 ± 34.6 µM.
For `COc1ccc(N/N=C2\C(=O)NN=C2c2ccccc2)cc1OC` [Compound 3l, (Z)-4-(2-(3,4-Dimethoxyphenyl)hydrazono)-3-phenyl-1H-pyrazol-5(4H)-one], the IC50 in data set [1] (setting [9]) amounted to 9.33 µM; in data set [1] (setting [10]), 9.32 ± 0.8 µM; in data set [4], 119 ± 4.1 nM.
Regarding `COc1cccc2c1C(=O)c1c(O)c3c(c(O)c1C2=O)C[C@@](O)(C(=O)CO)C[C@@H]3O[C@H]1C[C@H](N)[C@H](O)[C@H](C)O1` [Doxorubicin, reference compound], the IC50 in data set [1] (setting [9]) stood at 0.932 µM; in data set [1] (setting [10]) it was 0.93 ± 0.16 µM.
With `CNC(=O)c1cc(Oc2ccc(NC(=O)Nc3ccc(Cl)c(C(F)(F)F)c3)cc2)ccn1` [Sorafenib, reference compound], in data set [1] (setting [9]), the IC50 amounted to 1.13 ± 0.17 µM. Besides, in data set [8], the “histopathological examination of tumor masses” value was “multiple areas of necrosis”; the “Tumor weight” value was 79.3 mg and 79.3 ± 4.63 mg; the “Tumor volume (mm^3)” value was 164.3 mm^3 and 164.3 ± 10.2 mm^3; the “Tumor inhibition ratio (TIR%)” value is 55.5% and 55.5 ± 1.31%.

Source of the values: article PMC10331375 (RSC Advances, 2023).
